Published values gathered from unrelated publications.
Each line is one published result; the experiments were not run side by side.
TEK: Angiopoietin-1 receptor (TEK, Homo sapiens, UniProt Q02763)
TEK R849W: Angiopoietin-1 receptor (TEK, Homo sapiens, UniProt Q02763, R849W)

SMILES	target	observed	mode	method	concentration	endpoint	result
O=C1Nc2ccc(Cl)cc2C1=Cc1cc(Cl)c(O)c(Cl)c1	TEK	cell-free assay	–	–	0.5 µM	remaining signal	93%
CC1=C(C#N)[C@@H](c2ccc3[nH]nc(C)c3c2)C(C#N)=C(c2ccc(Cl)cc2)N1	TEK	cell-free assay	–	competition with immobilised ligand	1 µM	remaining binding	74.5%
CNC(=O)c1cc2c(Oc3ccc(NC(=O)C4(C(=O)Nc5ccc(F)cc5)CC4)cc3)ccnc2cc1OC	TEK R849W	enzyme activity	inhibitor	radiometric	1 µM	inhibition	99%
Cc1[nH]c(/C=C2\C(=O)Nc3ccc(F)cc32)c(C)c1C(=O)N[C@H]1CCN(C(=O)N(C)C)C1	TEK	enzyme activity	inhibitor	–	0.1 µM	remaining activity	94%
Cc1ccc(C(=O)NCc2ccsc2)cc1C#Cc1cn(C(C)C)c2ncnc(N)c12	TEK	enzyme activity	inhibitor	–	1 µM	activity vs control	6%
CC(C)CC(=O)N1CCc2nc(-c3ccc(Br)cc3)nc(N(C)Cc3ccccc3)c2C1	TEK	cell-free assay	–	competition with immobilised ligand	0.1 µM	remaining binding	100%
COc1cc(Nc2cnc(C#N)c(O[C@H](C)CN(C)C)n2)ncc1-c1cnn(C)c1	TEK	enzyme activity	inhibitor	radiometric	1 µM	remaining activity	102%
Cn1cc(Cl)c2c(Oc3c(F)cc(Nc4cc(Cl)nc(N)n4)cc3F)ccnc21	TEK	cell-free assay	–	competition with immobilised ligand	0.1 µM	remaining binding	100%
Cc1cnc(NC2CCOCC2)nc1-n1cnc(C(=O)NC(CN)c2cc(F)cc(Cl)c2)c1 (stereo not shown)	TEK R849W	enzyme activity	inhibitor	radiometric	1 µM	remaining activity	100%
Cc1c[nH]c2nccc(Oc3c(F)cc(Nc4cc(Cl)nc(N)n4)cc3F)c12	TEK	cell-free assay	–	competition with immobilised ligand	0.1 µM	remaining binding	95%
CCN(CC)CCNC(=O)c1c(C)[nH]c(/C=C2\C(=O)Nc3ccc(F)cc32)c1C	TEK	enzyme activity	inhibitor	–	10 µM	inhibition	74%
Cc1sc(C(=O)NC2COC2)cc1-n1cc(NC(=O)Nc2c(F)cccc2Cl)cn1	TEK	enzyme activity	inhibitor	–	10 µM	remaining activity	86.6%
CN(C)c1ncnc(-c2ccc3nc(Nc4cc(CN5CCN(C(=O)CC(F)(F)F)CC5)ccn4)[nH]c3c2)c1Cl	TEK	cell-free assay	–	competition with immobilised ligand	1 µM	remaining binding	87%
Cc1ccc(NC(=O)c2ccc(C)c(C(F)(F)F)c2)cc1C#Cc1nn(C2CCC(O)CC2)c2ncnc(N)c12 (stereo not shown)	TEK R849W	cell-free assay	–	–	10 µM	remaining signal	0%
CCOC(=O)c1cc2cc(-c3cc(C(=O)NCc4ccc(C(=O)O)cc4)nn3C)ccc2[nH]1	TEK	cell-free assay	–	competition with immobilised ligand	0.1 µM	remaining binding	83%
Cc1cc(NC(=O)c2cccc3cc(-c4cccc5[nH]nc(N)c45)ccc23)ccc1F	Angiopoietin-1 receptor (TEK, Homo sapiens, UniProt Q02763, Y897S)	enzyme activity	inhibitor	–	0.1 µM	activity vs control	103%
CNCc1ccc(-c2cc(-c3nc(-c4ccc(S(=O)(=O)C(C)C)cc4)cnc3N)on2)cc1	TEK	enzyme activity	inhibitor	–	0.4 µM	inhibition	0%
O=C1NC(=O)c2cc(Nc3ccc(F)cc3)c(Nc3ccc(F)cc3)cc21	TEK	cell-free assay	–	–	0.5 µM	remaining signal	97.6%
Nc1ncnc2occ(-c3ccc(NC(=O)Nc4cc(C(F)(F)F)ccc4F)cc3)c12	TEK	cell-free assay	–	–	20 µM	remaining signal	0%
COc1cc2ncnc(Nc3ccc(Oc4ccccc4)c(C)c3C)c2cc1OC	TEK	enzyme activity	inhibitor	–	1 µM	inhibition	6%
CCCOc1ccc(OC)c(F)c1C(=O)c1ccc(C(=O)N[C@@H]2CNC[C@H]2NC(=O)c2ccc3[nH]ncc3c2)cc1	TEK R849W	enzyme activity	inhibitor	–	10 µM	remaining activity	46%
COc1cc2nccc(Oc3ccc(NC(=O)c4c5n(n(-c6ccc(F)cc6)c4=O)CCCC5)cc3)c2cc1OC	TEK	enzyme activity	inhibitor	–	0.1 µM	inhibition	26%
